In ChEMBL document CHEMBL4609978, “Synthesis and evaluation of 2'-dihalo ribonucleotide prodrugs with activity against hepatitis C virus” (Bioorg Med Chem, 2020):

What was measured:
Hepatitis C virus [1] = experiment: Antiviral activity against HCV genotype 1a H77 infected in human HuH7 replicon cells assessed as inhibition of viral replication after 3 days by luciferase reporter gene assay; type: functional, organism-based, Hepacivirus hominis; settings: subtype 1a H77, Huh-7, 72 h
Outline: (§1)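 Stable subgenomic replicon cell lines (genotype 1a-H77 or 1b-Con1) carrying a luciferase reporter; compounds added in DMEM with 5% FBS, cells incubated 3 days with or without compound, then lysed and luciferase activity read; EC50 from nonlinear regression fit to 4-parameter logistic equation.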

Hepatitis C virus [2] = experiment: Antiviral activity against HCV genotype 1b Con1 infected in human HuH7 replicon cells assessed as inhibition of viral replication after 3 days by luciferase reporter gene assay; type: functional, organism-based, Hepacivirus hominis; settings: subtype 1b Con1, Huh-7, 72 h; outline: as §1
[3] = Cytotoxicity against human HuH7 cells assessed as reduction in cell viability; type: cell-based, Huh-7; settings: read-out: TD50 (the source's name)
[4] = Prodrug conversion in Beagle dog liver assessed as nucleotide triphosphate level at 5 mg/kg, po administered as single dose measured after 4 hrs by LC-MS/MS analysis; type: ADME, organism-based, Canis lupus familiaris; settings: in vivo
[5] = Prodrug conversion in Beagle dog liver assessed as nucleotide triphosphate level at 5 mg/kg, po co-dosed with 5 mg/kg sofosbuvir measured after 4 hrs by LC-MS/MS analysis; type: ADME, organism-based, Canis lupus familiaris; settings: in vivo
Outline: (§2)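 Beagle dogs (3 per time point) given single oral prodrug 5 mg/kg in EtOH:PEG-400:Phosal 53 MCT (10:30:60, w/w), cassette-dosed with sofosbuvir 5 mg/kg as internal standard; liver biopsies at 4 or 24 h, flash frozen, triphosphate measured by LC-MS/MS.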

[6] = Prodrug conversion in Beagle dog liver assessed as nucleotide triphosphate level at 5 mg/kg, po administered as single dose measured after 24 hrs by LC-MS/MS analysis; type: ADME, organism-based, Canis lupus familiaris; settings: in vivo
[7] = Prodrug conversion in Beagle dog liver assessed as nucleotide triphosphate level at 5 mg/kg, po co-dosed with 5 mg/kg sofosbuvir measured after 24 hrs by LC-MS/MS analysis; type: ADME, organism-based, Canis lupus familiaris; settings: in vivo; outline: as §2
[8] = Prodrug conversion in human primary hepatocytes assessed as nucleotide triphosphate level at 100 uM incubated for 4 hrs followed by compound wash-out for 20 hrs and measured following 4 hrs incubation period by LC-MS/MS analysis; type: ADME, cell-based, Hepatocyte
Outline: (§3)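 Cryopreserved primary human hepatocytes plated ~55,000 viable cells/well on collagen, medium changed after 4–6 h to Williams E maintenance medium with Geltrex 0.35 mg/mL, overnight at 37 °C; prodrug 100 µM for 4 h, then washed; second plate held a further 20 h drug-free; cells washed with ice-cold HBSS, triphosphate measured by LC-MS/MS at 4 or 24 h.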

[9] = Prodrug conversion in human primary hepatocytes assessed as nucleotide triphosphate level at 100 uM incubated for 4 hrs and followed by compound washout for 20 hrs and measured following 24 hrs incubation period by LC-MS/MS analysis; type: ADME, cell-based, Hepatocyte; outline: as §3
Hepatitis C virus [10] = experiment: Antiviral activity against HCV genotype 1b Con1 over expressing CES1 infected in human HuH7 replicon cells assessed as inhibition of viral replication after 3 days by luciferase reporter gene assay; type: functional, organism-based, Hepacivirus hominis; settings: subtype 1b Con1, Huh-7, 72 h
[11] = Distribution coefficient, logD of compound by HT-LCMS analysis; type: physicochemical; settings: octanol/water
[12] = Aqueous solubility of compound in pH 7.4 phosphate buffer; type: physicochemical
[13] = Stability in dog plasma assessed as parent compound remaining after 4 hrs; type: ADME, cell-free, Canis lupus familiaris; settings: read-out: Stability
Outline: (§4)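 Prodrug incubated 4 h at 37 °C in dog or human plasma; result given as percent parent remaining.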

[14] = Stability in human plasma assessed as parent compound remaining after 4 hrs; type: ADME, cell-free; settings: read-out: Stability; outline: as §4
[15] = Unbound drug level in dog plasma; type: ADME, cell-free, Canis lupus familiaris
[16] = Unbound drug level in human plasma; type: ADME, cell-free
[17] = Intrinsic clearance in dog hepatocytes; type: ADME, cell-based, Canis lupus familiaris, Hepatocyte; settings: read-out: CLH (converted)
Hepatitis C virus [18] = experiment: Antiviral activity against HCV genotype 1b Con1 expressing wild type NS5B infected in human HuH7 replicon cells assessed as inhibition of viral replication after 4 days by luciferase reporter gene based assay; type: functional, organism-based, Hepacivirus hominis; settings: subtype 1b Con1, Huh-7, 96 h
Hepatitis C virus [19] = experiment: Antiviral activity against HCV genotype 1b Con1 expressing NS5B S282T mutant infected in human HuH7 replicon cells assessed as inhibition of viral replication after 4 days by luciferase reporter gene based assay; type: functional, organism-based, Hepacivirus hominis; settings: subtype 1b Con1, Huh-7, 96 h
Hepatitis C virus [20] = experiment: Antiviral activity against HCV genotype 2a expressing wild type NS5B infected in human HuH7 replicon cells assessed as inhibition of viral replication after 4 days by luciferase reporter gene based assay; type: functional, organism-based, Hepacivirus hominis; settings: subtype 2a, Huh-7, 96 h
Hepatitis C virus [21] = experiment: Antiviral activity against HCV genotype 2a expressing NS5B S282T mutant infected in human HuH7 replicon cells assessed as inhibition of viral replication after 4 days by luciferase reporter gene based assay; type: functional, organism-based, Hepacivirus hominis; settings: subtype 2a, Huh-7, 96 h
Hepatitis C virus [22] = experiment: Antiviral activity against HCV genotype 3a expressing wild type NS5B infected in human HuH7 replicon cells assessed as inhibition of viral replication after 4 days by luciferase reporter gene based assay; type: functional, organism-based, Hepacivirus hominis; settings: subtype 3a, Huh-7, 96 h
Hepatitis C virus [23] = experiment: Antiviral activity against HCV genotype 3a expressing NS5B S282T mutant infected in human HuH7 replicon cells assessed as inhibition of viral replication after 4 days by luciferase reporter gene based assay; type: functional, organism-based, Hepacivirus hominis; settings: subtype 3a, Huh-7, 96 h
Hepatitis C virus [24] = experiment: Antiviral activity against HCV genotype 4a expressing wild type NS5B infected in human HuH7 replicon cells assessed as inhibition of viral replication after 4 days by luciferase reporter gene based assay; type: functional, organism-based, Hepacivirus hominis; settings: subtype 4a, Huh-7, 96 h
Hepatitis C virus [25] = experiment: Antiviral activity against HCV genotype 6a expressing wild type NS5B infected in human HuH7 replicon cells assessed as inhibition of viral replication after 4 days by luciferase reporter gene based assay; type: functional, organism-based, Hepacivirus hominis; settings: subtype 6a, Huh-7, 96 h
Hepatitis C virus [26] = experiment: Potency index, ratio of sofosbuvir EC50 to compound EC50 for HCV genotype 1a H77 infected in human HuH7 replicon cells assessed as inhibition of viral replication after 3 days by luciferase reporter gene assay; type: functional, Hepacivirus hominis, subtype 1a H77, Huh-7
Outline: (§5)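 Stable subgenomic luciferase-reporter replicon Huh-7 lines, genotype 1a-H77 or 1b-Con1. Test compound and sofosbuvir comparator each run in DMEM with 5% FBS for 3 days. Cells lysed and luciferase activity read. EC50 obtained by nonlinear regression to a 4-parameter logistic equation. Index is sofosbuvir EC50 divided by compound EC50, both from this assay.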

Hepatitis C virus [27] = experiment: Potency index, ratio of sofosbuvir EC50 to compound EC50 for HCV genotype 1b Con1 infected in human HuH7 replicon cells assessed as inhibition of viral replication after 3 days by luciferase reporter gene assay; type: functional, Hepacivirus hominis, subtype 1b Con1, Huh-7; outline: as §5

SMILES: CC(C)OC(=O)[C@H](C)N[P@](=O)(OC[C@H]1O[C@@H](n2ccc(=O)[nH]c2=O)[C@](C)(Cl)[C@@H]1O)Oc1ccccc1
- EC50 (Hepatitis C virus [1]): 139 nM
- EC50 (Hepatitis C virus [2]): 167 nM
- CC50 [3]: > 100000 nM

SMILES: CC(C)OC(=O)[C@H](C)N[P@](=O)(OC[C@H]1O[C@@H](n2ccc(=O)[nH]c2=O)C(Br)(Br)[C@@H]1O)Oc1ccccc1
- EC50 (Hepatitis C virus [1]): 408 nM
- EC50 (Hepatitis C virus [2]): 522 nM
- CC50 [3]: > 100000 nM

SMILES: CC(C)OC(=O)C(C)(C)NP(=O)(OC[C@H]1O[C@@H](n2ccc(=O)[nH]c2=O)[C@](Cl)(Br)[C@@H]1O)Oc1ccccc1 (stereo not given in full)
- EC50 (Hepatitis C virus [1]): 1090 nM
- EC50 (Hepatitis C virus [2]): 1380 nM
- Drug metabolism [4]: 0.713 µM
- Drug metabolism [5]: 4.2 µM
- Drug metabolism [6]: 0.244 µM
- Drug metabolism [7]: 3.43 µM
- Drug metabolism [8]: 157 µM
- Drug metabolism [9]: 40 µM
- EC50 (Hepatitis C virus [10]): 162 nM
- logD [11]: 3.3
- solubility [12]: > 200 µM
- remaining at 4 h [13]: 100%
- remaining at 4 h [14]: 100%
- fraction unbound [15]: 0.13
- fraction unbound [16]: 0.193
- CLint scaled [17]: 133 mL/min/kg

SMILES: CC(C)OC(=O)[C@H](C)N[P@](=O)(OC[C@H]1O[C@@H](n2ccc(=O)[nH]c2=O)[C@@](C)(F)[C@@H]1O)Oc1ccccc1
- EC50 (Hepatitis C virus [1]): > 10000 nM
- EC50 (Hepatitis C virus [2]): > 10000 nM
- CC50 [3]: > 32000 nM

SMILES: CC(C)OC(=O)[C@H](C)N[P@](=O)(OC[C@H]1O[C@@H](n2ccc(=O)[nH]c2=O)[C@](Cl)(Br)[C@@H]1O)Oc1ccccc1
- EC50 (Hepatitis C virus [1]): 114 nM
- EC50 (Hepatitis C virus [2]): 147 nM
- CC50 [3]: 80000 nM
- EC50 (Hepatitis C virus [18]): 30.4 nM
- EC50 (Hepatitis C virus [19]): 161 nM
- EC50 (Hepatitis C virus [20]): 188 nM
- EC50 (Hepatitis C virus [21]): 262 nM
- EC50 (Hepatitis C virus [22]): 31.4 nM
- EC50 (Hepatitis C virus [23]): 142 nM
- EC50 (Hepatitis C virus [24]): 29.9 nM
- EC50 (Hepatitis C virus [25]): 22.7 nM
- Drug metabolism [4]: 0.088 µM
- Drug metabolism [5]: 1.59 µM
- Drug metabolism [6]: 0.049 µM
- Drug metabolism [7]: 1.02 µM
- Drug metabolism [8]: 110 µM
- Drug metabolism [9]: 22 µM
- fraction unbound [15]: 0.213
- fraction unbound [16]: 0.113
- CLint scaled [17]: 113 mL/min/kg

SMILES: CC(C)OC(=O)[C@H](C)N[P@](=O)(OC[C@H]1O[C@@H](n2ccc(=O)[nH]c2=O)C(Cl)(Cl)[C@@H]1O)Oc1ccccc1
- EC50 (Hepatitis C virus [1]): 43 nM
- EC50 (Hepatitis C virus [2]): 48 nM
- CC50 [3]: > 100000 nM
- Ratio EC50 (Hepatitis C virus [26]): 3 - 4
- Ratio EC50 (Hepatitis C virus [27]): 3 - 4

SMILES: CC(C)OC(=O)[C@H](C)N[P@](=O)(OC[C@H]1O[C@@H](n2ccc(=O)[nH]c2=O)[C@@](F)(Cl)[C@@H]1O)Oc1ccccc1
- EC50 (Hepatitis C virus [1]): 53 nM
- EC50 (Hepatitis C virus [2]): 61 nM
- CC50 [3]: 11000 nM
- Ratio EC50 (Hepatitis C virus [26]): 3 - 4
- Ratio EC50 (Hepatitis C virus [27]): 3 - 4
